TAAR1 ag: agonists of human TAAR1; Q96RJ0; CHO RD-HGA16 TAAR1, Fluo-8 calcium fluorescence; vehicle wells 0%, saturating PEA agonist 100%; activation, % at 3 µM; hit rate 0.99% among 360,000; AID 624467;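 active = activation above the mean activation of all test compounds in the run plus 3 SD, cut at about 38% in these data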
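Benchmarks: low control DMSO, high control PEA (EC100); System: CHO RD-HGA16 cells carrying human TAAR1 plus Gα16; Detection: Fluo-8 fluorescence, 5 s baseline then 140 s kinetic read; Schedule: 17-24 h plating, Fluo-8 75 min 37 °C, 30 min RT; Read-out basis: % activation from peak over basal fluorescence ratio, DMSO-to-PEA scaled.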
TAAR1 antag: human TAAR1 antagonism | inhibition, % at 3 µM | CHO RD-HGA16 TAAR1, Fluo-8 calcium fluorescence, antagonist | AID 624466 | hit rate 1.5% among 360,000;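 active = inhibition above a per-plate cutoff, the mean inhibition of test compounds on that plate plus 3 SD, cut at about 49% in these data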;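 note: 0% = DMSO plus EC80 beta-PEA response and 100% = DMSO alone without agonist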
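Assay system: RD-HGA16 CHO cells with stable hTAAR1 and Gα16 / Reagent: EC80 β-phenethylamine stimulus / Doses: 3 µM, single point / Timing: dye loading 75 min at 37 °C, then 30 min room temperature / Measured by: Fluo-8 intracellular calcium dye fluorescence, real-time kinetic reads / Controls: vehicle wells and EC80 agonist wells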
OX1R antag-1: antagonists of human orexin 1 receptor (OX1R); inhibition, % at 6.6 µM; hit rate 1.8% among 330,000; AID 485270; OX1R-expressing cells, FRET antagonist read-out; in the data active = inhibition mostly above about 38%, no sharp cut-off; inactive = mostly below about 40%;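 note: 0% = agonist challenge alone and 100% = reference antagonist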
Target sequence (O43613 whole entry, looked up): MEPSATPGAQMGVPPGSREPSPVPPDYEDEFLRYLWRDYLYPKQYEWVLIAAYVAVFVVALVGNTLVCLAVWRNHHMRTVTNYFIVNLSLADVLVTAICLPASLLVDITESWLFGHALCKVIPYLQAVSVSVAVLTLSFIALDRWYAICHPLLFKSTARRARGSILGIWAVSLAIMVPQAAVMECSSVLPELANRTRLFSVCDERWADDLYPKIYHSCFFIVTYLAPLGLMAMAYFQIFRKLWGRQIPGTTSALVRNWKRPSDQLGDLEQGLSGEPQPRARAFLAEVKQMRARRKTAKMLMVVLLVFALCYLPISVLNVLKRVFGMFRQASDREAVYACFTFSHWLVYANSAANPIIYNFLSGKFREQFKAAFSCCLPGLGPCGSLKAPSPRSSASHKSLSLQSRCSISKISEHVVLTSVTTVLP
OX1R antag-2: human HCRTR1 antagonism; CHO/OX1R cells, Fluo-8 calcium fluorescence, orexin A; AID 434989; hit rate 0.43% among 330,000; inhibition, % at 5 µM; O43613;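 active = inhibition above its plate's threshold, mean inhibition of all tested compounds on the plate plus 3 SD, cut at about 37% in these data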;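 note: 0% = orexin A challenge wells and 100% = SB-334867-A antagonist wells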
CHO parental Ca: signal in parental CHO cells, OX1R antagonist counter-screen; hit rate 0.63% among 330,000; parental CHO-K1, ATP-induced calcium, Fluo-8 fluorescence; inhibition, % at 5.6 µM;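 active = inhibition above that plate's mean sample inhibition plus 3 SD, cut at about 26% in these data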;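 note: 0% = ATP-challenged DMSO wells and 100% = DMSO wells without ATP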
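material = parental CHO cells | also added = ATP as calcium-mobilizing challenge | dosing = single point at 5.6 µM | detection = intracellular calcium via Fluo-8 no-wash fluorescent dye | read-out = % inhibition | benchmarks = low control ATP plus DMSO, high control DMSO only | repeats = one well per compound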
TAAR1 nonsel count: counter-screen for TAAR1 antagonists: nonselective antagonists. shares compounds with TAAR1 antag. counterscreen cell line, calcium fluorescence, antagonist mode. inhibition, % at 3 µM. hit rate 77% among 2,400. AID 651780; in the data active = inhibition above about 22%;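 note: CHO-Ga16 host cells stimulated with ATP at an EC80 level; 0% = agonist EC80 plus vehicle and 100% = vehicle without agonist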
TAAR1 ant conf: human TAAR1 antagonism, confirmed | TAAR1-expressing cells, fluorescence antagonist read-out | inhibition, % at 3 µM | shares compounds with TAAR1 antag | hit rate 40% among 2,400; in the data active = inhibition above about 49%;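 note: CHO-Ga16 host cells challenged with agonist PEA near its EC80; 0% = agonist at EC80 plus vehicle and 100% = vehicle with no agonist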
Ga16 ag counter: nonselective Ga16 agonist in TAAR1 antagonist counter-screen; shares compounds with TAAR1 antag; Ga16-expressing cells, calcium fluorescence, agonist counterscreen; activation, % at 3 µM; hit rate 18% among 2,400; AID 651953; in the data active = activation above about 12%;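 note: 0% = vehicle wells and 100% = saturating stimulus response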
TAAR1 ag counter: counter-screen for human TAAR1 antagonists: TAAR1 agonists; hTAAR1 cell line, fluorescence activation, agonist mode; activation, % at 3 µM; hit rate 2% among 2,400; shares compounds with TAAR1 antag; in the data active = activation above about 37%;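 note: CHO cells stably expressing TAAR1 with calcium dye readout; 0% = DMSO vehicle and 100% = full agonist response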
The depositor's hits bear a star; nt = not tested or not shown. Compounds with a hit are over-represented: about 4% of the library has one in this group of screens.

SMILES	TAAR1 ag	TAAR1 antag	OX1R antag-1	OX1R antag-2	CHO parental Ca	TAAR1 nonsel count	TAAR1 ant conf	Ga16 ag counter	TAAR1 ag counter
COc1ccccc1NC(=O)COn1nnc2ccc(S(=O)(=O)N3CCOCC3)cc21	11	-10	19	-17	-27	nt	nt	nt	nt
O=C(CSc1nc2ccccc2c(=O)n1NC(=O)Cc1ccccc1)NCc1ccco1	8	2	16	-22	-13	nt	nt	nt	nt
OCC1(Cc2cccc(Cl)c2)CCCN(Cc2cnn(-c3ccccc3)c2)C1 (stereo not given)	12	-18	26	-22	-16	nt	nt	nt	nt
O=C1C=C(c2ccc3c(c2)oc2ccccc23)C[C@@H](c2ccc(Cl)cc2)C1	8	-5	-4	-13	-3	nt	nt	nt	nt
COc1cc(NC(=O)c2cccc3c(-c4cccnc4)coc23)cc(OC)c1OC	20	76*	nt	nt	nt	29*	59*	16*	15
CC1=C(C(N)=O)C(c2ccc(Br)cc2)n2nc(CCCO)nc2N1 (stereo not given)	-1	-1	-6	-23	0	nt	nt	nt	nt
COc1cccc(CNC(=O)[C@H]2CCCN2C(=O)[C@H]2CCCN2C(=O)N2CCOCC2)c1	1	0	nt	nt	nt	nt	nt	nt	nt
COc1cccc(-c2cnc3c(NC(C)=O)cc(-c4ccncc4)cn23)c1	-3	-6	nt	nt	nt	nt	nt	nt	nt
CCOc1ccc(-n2c(C)cc(/C=N\NC(=O)CC(=O)NC3CCCCC3)c2C)cc1	0	57*	4	-30	-13	25*	47	5	-1
CC(=N\NC(=O)c1ccc([N+](=O)[O-])cc1)/C(=N/O)C(=O)Nc1ccccc1	7	-8	30	3	4	nt	nt	nt	nt
CCCC(=O)Nc1nc2c(C)c(Cl)ccc2s1	-2	8	27	-2	9	nt	nt	nt	nt
Cc1cccc(NC(=O)CSc2nc(C)c(Cc3ccccc3)c(=O)[nH]2)c1C	nt	nt	8	-20	-18	nt	nt	nt	nt
COc1ccc(C#Cc2ccc(C3=CC(=O)CC(C)(C)C3=O)cc2)cc1	5	81*	nt	nt	nt	28*	43	4	3
O=C(Nc1ccc(Cl)c(S(=O)(=O)N2CCOCC2)c1)c1ccc(Cl)nc1	24	67*	nt	nt	nt	32*	52*	12*	15
COc1cc(C)ccc1NC(=O)Cc1csc(NC(=O)Nc2ccccc2OC)n1	11	66*	25	-26	-5	34*	53*	9	10
COc1ccc(OC)c(-c2cc(C(F)(F)F)c3c(n2)sc2c(O)cc(=O)[nH]c23)c1	3	10	4	4	-2	nt	nt	nt	nt
O=C(CNC(=O)c1ccc(Br)o1)Nc1cccc(-c2cnc3ccccc3n2)c1	20	64*	31	-12	-23	33*	52*	12*	10
O=C1c2ccccc2S(=O)(=O)c2cc(C(=O)N3CCC(C(=O)N4CCCCC4)CC3)ccc21	7	-17	50	-15	-15	nt	nt	nt	nt
O=C(C[C@@H]1C/C=C\C[C@H](Cc2ccc(F)cc2)C(=O)OC[C@H]2CCCN2C1=O)N[C@H](CO)Cc1ccccc1	21	61*	11	-16	-15	23*	33	5	1
Cc1cc2cc(CCNC(=O)C(=O)c3c[nH]c4ccccc34)c(=O)[nH]c2cc1C	19	65*	65*	2	-20	30*	45	9	7
O=C(Cc1c[nH]c2ccccc12)Nc1ccc(Nc2cccnc2)c(-c2ccc(-c3ccccc3)cc2F)c1	7	58*	nt	nt	nt	33*	46	5	8
c1ccc(-c2c(-c3ccccc3)n(Cc3ccco3)c3ncnc(NCCCn4ccnc4)c23)cc1	27	61*	53*	21	28	25*	34	22*	40*
C=CCN1C[C@H](COC(=O)c2cccc(OC)c2)Oc2cccc(F)c2S1(=O)=O	9	79*	nt	nt	nt	41*	56*	12*	9
CC(C)CNc1ncnc2c1ncn2[C@H]1CN(Cc2ccc(Cl)cc2)C[C@@H](CO)O1	0	5	nt	nt	nt	nt	nt	nt	nt
O=C(O)Cn1c(=O)c2c3c(sc2n(Cc2ccccc2F)c1=O)CCCC3	3	56*	19	-1	-9	5	38	3	7
SMILES	TAAR1 ag	TAAR1 antag	OX1R antag-1	OX1R antag-2	CHO parental Ca	TAAR1 nonsel count	TAAR1 ant conf	Ga16 ag counter	TAAR1 ag counter
OCc1ccccc1Cn1ccnc1	1	-19	nt	nt	nt	nt	nt	nt	nt
COc1ccc(/C=N/Nc2ncc(-c3ccccc3)cn2)c(OC)c1	3	-13	23	-44	-11	nt	nt	nt	nt
COc1ccc(C(=O)NCC2CCN(C(=O)C(=O)c3cc4ccccc4o3)CC2)c(OC)c1	-1	-26	nt	nt	nt	nt	nt	nt	nt
CC1CCc2c(sc(NC(=O)c3c([N+](=O)[O-])cnn3C)c2C(N)=O)C1 (stereo not given)	0	-19	nt	nt	nt	nt	nt	nt	nt
COc1cc(-c2cc(C(=O)Nc3ccncc3)c3ccccc3n2)cc(OC)c1OC	23	61*	5	-30	-23	28*	48	8	6
O=C(Nc1ccc(Cl)c(S(=O)(=O)N2CCOCC2)c1)c1cc(-c2ccccn2)nc2ccccc12	25	63*	20	-26	-1	43*	57*	14*	13
CCOc1ccc2ncc(S(=O)(=O)c3ccccc3)c(N3CCC4(CC3)OCCO4)c2c1	4	49*	33	-18	-32	13	42	3	3
COc1ccccc1C=NNC(=O)c1ccccc1OCCOc1ccccc1	5	62*	18	20	-34	21*	51*	4	0
Cc1c(C(=O)C(=O)N2CC=C(c3ccccc3)CC2)c2ccccc2n1C	5	-8	25	-18	-9	nt	nt	nt	nt
C=CCn1c(=O)/c(=C/c2ccc(Cl)cc2)s/c1=C(/C#N)c1nnc2n1CCCCC2	13	50*	4	-41	-34	27*	32	8	2
CC(=O)N(c1ccccc1)C1CCCC1	3	-10	18	-4	-3	nt	nt	nt	nt
CCN(CC)S(=O)(=O)c1ccc(S(=O)(=O)N(CC(=O)Nc2ccccc2)Cc2ccco2)cc1	17	62*	6	9	-10	31*	53*	9	9
O=C(CN1C(=O)NC2NC(=O)NC21)NC1CCCCC1 (stereo not given)	5	-4	7	-14	-7	nt	nt	nt	nt
CC(C)(C)OC(=O)C[C@@H]1C/C=C\C[C@@H](CC(=O)N[C@@H](CO)Cc2ccccc2)C(=O)NC[C@@H](c2ccccc2)OC1=O	16	67*	11	-12	-14	28*	47	6	4

High-throughput results as filed in PubChem BioAssay.
